The source of these data is ChEMBL document CHEMBL1152818, “Structural bioinformatics-based design of selective, irreversible kinase inhibitors” (Science, 2005).

SMILES strings stand for the structures. Calls of active or inactive are those of the source. No cut-off for these calls is given here.

Experiment [1] concerns the target Ribosomal protein S6 kinase alpha-1 (Homo sapiens) (UniProt Q15418). Nature of the experiment: Binding affinity to RSK1 in HEK293 cells assessed as protein labeling at 1 µM preincubated for 1 hr by immunodepletion method.
The target is the same in experiment [2]. Put plainly: Binding affinity to RSK1 in HEK293 cells assessed as protein labeling at 1 µM preincubated for 1 hr by enhanced chemiluminescence detection.
Experiment [3] relates to Ribosomal protein S6 kinase alpha-3 (Homo sapiens), P51812 [T493M]. Put plainly: Binding affinity to RSK2 T493M mutant at 1 uM preincubated for 1 hr by denaturing gel electrophoresis and Western blot. Put shortly:
(§1)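 His6-tagged RSK2 C-terminal kinase domains (WT or mutant) exposed to 1 μM biotin-fmk for 1 hour in the presence of His6-ERK2. Proteins resolved by SDS-PAGE. Western blot probed with streptavidin-HRP for covalent label and anti-His6 for total protein.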

For experiment [4], the target named is T1, Ribosomal protein S6 kinase alpha-3 (Homo sapiens, UniProt P51812). Nature of the experiment: Binding affinity to wild type RSK2 at 1 uM preincubated for 1 hr by denaturing gel electrophoresis and Western blot. In outline:
as §1
Background: Immunoblotting shows a protein as a band on a membrane.

Experiment [5] has as its target T1, Ribosomal protein S6 kinase alpha-3. Put plainly: Binding affinity to RSK2 in HEK293 cells assessed as protein labeling at 1 µM preincubated for 1 hr by enhanced chemiluminescence detection.
In experiment [6] the test system is Ribosomal protein S6 kinase alpha-3 (Homo sapiens), P51812 [C436V]. Nature of the experiment: Binding affinity to RSK2 C436V mutant at 1 uM preincubated for 1 hr by denaturing gel electrophoresis and Western blot. In outline: as §1
Ribosomal protein S6 kinase alpha-3 (Homo sapiens), P51812 [C436V], sequence (P51812 whole entry C436V): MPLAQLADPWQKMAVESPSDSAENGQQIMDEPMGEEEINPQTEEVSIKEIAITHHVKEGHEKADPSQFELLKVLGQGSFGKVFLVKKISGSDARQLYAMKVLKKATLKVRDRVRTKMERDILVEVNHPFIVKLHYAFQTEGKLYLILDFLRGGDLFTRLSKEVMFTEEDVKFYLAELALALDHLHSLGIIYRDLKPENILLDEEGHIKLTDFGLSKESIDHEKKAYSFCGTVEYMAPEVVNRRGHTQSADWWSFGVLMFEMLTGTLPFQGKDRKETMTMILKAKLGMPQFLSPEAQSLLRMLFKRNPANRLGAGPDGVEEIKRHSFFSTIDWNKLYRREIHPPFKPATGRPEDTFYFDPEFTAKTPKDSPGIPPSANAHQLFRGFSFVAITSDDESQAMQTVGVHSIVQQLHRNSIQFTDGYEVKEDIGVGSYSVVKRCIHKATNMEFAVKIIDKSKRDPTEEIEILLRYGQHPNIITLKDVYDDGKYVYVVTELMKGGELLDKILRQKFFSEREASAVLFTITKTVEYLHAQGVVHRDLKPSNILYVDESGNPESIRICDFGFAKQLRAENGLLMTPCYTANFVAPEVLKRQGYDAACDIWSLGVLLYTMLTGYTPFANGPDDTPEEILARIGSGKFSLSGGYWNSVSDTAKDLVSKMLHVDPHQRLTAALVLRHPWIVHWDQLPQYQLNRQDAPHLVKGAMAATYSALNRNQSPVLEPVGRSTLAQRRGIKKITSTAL
Experiment [7] deals with T1, Ribosomal protein S6 kinase alpha-3. Nature of the experiment: Binding affinity to RSK2 in HEK293 cells assessed as protein labeling at 1 µM preincubated for 1 hr by immunodepletion method.
Experiment [8] has as its system Tyrosine-protein kinase transforming protein Src (Avian leukosis virus RSA (RSV-SRA) (Rous sarcoma virus (strainSchmidt-Ruppin A))), P00524 [V281C]. Nature of the experiment: Reversion of Rous sarcoma virus V-src V281C mutant-dependent cell morphology in mouse NIH-3T3 cells assessed as cells acquiring actin stress fibres at 1 uM after 16 hrs by phalloidin-FITC and DAPI staining. The experiment is classed as cell-based. The conditions noted are these: NIH3T3.

The subject of experiment [9] is NIH3T3. Put plainly: Reversion of Rous sarcoma virus wild type V-src-dependent cell morphology in mouse NIH-3T3 cells assessed as cells acquiring actin stress fibres at 1 uM after 16 hrs by phalloidin-FITC and DAPI staining. The experiment is classed as cell-based.
Experiment [10] addresses Tyrosine-protein kinase Fyn (Homo sapiens, UniProt P06241, V285C). Put plainly: Inhibition of FYN Val285Cys mutant expressed in Escherichia coli.
Experiment [11] deals with NIH3T3. Put plainly: Inhibition of Rous sarcoma virus wild type V-src expressed in mouse NIH-3T3 cells assessed as reduction in steady-state phosphotyrosine level preincubated for 1 hr by Western blot. The experiment is classed as cell-based.
The test system of experiment [12] is Tyrosine-protein kinase transforming protein Src (Avian leukosis virus RSA (RSV-SRA) (Rous sarcoma virus (strainSchmidt-Ruppin A))), P00524 [V281C]. Nature of the experiment: Inhibition of Rous sarcoma virus V-src V281C mutant expressed in mouse NIH-3T3 cells assessed as reduction in steady-state phosphotyrosine level preincubated for 1 hr by Western blot. The conditions noted are these: NIH3T3. The experiment is classed as cell-based.

Experiment [13] in a line: Inhibition of EGF-stimulated RSK2 Ser386 autophosphorylation in serum starved african green monkey COS7 cells by immunoprecipitation and Western blot. The experiment is classed as cell-based, Chlorocebus aethiops. The settings on record: cos-7. In outline:
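COS-7 cells serum-deprived 20 h, exposed to a range of inhibitor concentrations, then stimulated with EGF (1 ng/mL) for 10 min. Endogenous RSK2 immunoprecipitated and blotted for phospho-Ser386 and total RSK2. EC50 taken from the concentration series.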

The subject of experiment [14] is COS-7. Nature of the experiment: Inhibition of EGF-stimulated ERK2 phosphorylation in serum starved african green monkey COS7 cells at 10 µM by Western blot. The conditions noted are these: Chlorocebus aethiops.
Experiment [15] addresses Ribosomal protein S6 kinase alpha-5 (Homo sapiens) (UniProt O75582). Nature of the experiment: Inhibition of MSK1-mediated histone H3 Ser10 phosphorylation expressed in serum starved african green monkey COS7 cells by Western blot. Format: cell-based. The conditions noted are these: COS-7. Put shortly:
(§2)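 COS-7 cells transfected with HA-tagged WT or M498T MSK1. Lysed in Laemmli buffer. Western blots probed for phospho-Ser386 RSK (MSK1 autophosphorylation), HA epitope and phospho-Ser10 histone H3.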

In experiment [16] the test system is NIH3T3. Nature of the experiment: Inhibition of PMA-stimulated histone H3 phosphorylation in mouse NIH-3T3 cells at 10 uM by SDS page and Western blot. The experiment is classed as functional, cell-based.
Experiment [17] deals with Ribosomal protein S6 kinase alpha-5 (Homo sapiens), O75582 [M498T]. Nature of the experiment: Inhibition of MSK1 M498T mutant phosphorylation expressed in serum starved african green monkey COS7 cells by Western blot. The settings on record: COS-7. Format: cell-based. Put shortly:
as §2

For experiment [18], the system named is COS-7. Nature of the experiment: Inhibition of EGF-stimulated ERK1 phosphorylation in serum starved african green monkey COS7 cells at 10 µM by Western blot. The conditions noted are these: Chlorocebus aethiops.
Experiment [19] has as its target Ribosomal protein S6 kinase alpha-3 (Homo sapiens, UniProt P51812, T493M). Put plainly: Inhibition of RSK2 C-terminal kinase domain T493M mutant expressed in Escherichia coli preincubated for 30 mins. In outline: (§3)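 His6-tagged RSK2 CTDs (WT or mutant) expressed in E. coli, activated with bacterially expressed His6-ERK2 plus ATP. Enzyme at 1 nM pretreated with inhibitor for 30 min, then assayed with 0.1 mM ATP and 0.1 mM "CTD-tide" peptide substrate.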

In experiment [20] the target is Ribosomal protein S6 kinase alpha-3 (Homo sapiens, UniProt P51812, C436V). Put plainly: Inhibition of RSK2 C-terminal kinase domain C436V mutant expressed in Escherichia coli preincubated for 30 mins. In outline:
as §3

Experiment [21] deals with T1, Ribosomal protein S6 kinase alpha-3. Nature of the experiment: Inhibition of RSK2 C-terminal kinase domain expressed in Escherichia coli preincubated for 30 mins. In outline: as §3

T1 sequence (P51812 whole entry): as the sequence (P51812 whole entry C436V) above, with V436C counted along it
Tyrosine-protein kinase Fyn, sequence (P06241 2-537 V285C limits assumed): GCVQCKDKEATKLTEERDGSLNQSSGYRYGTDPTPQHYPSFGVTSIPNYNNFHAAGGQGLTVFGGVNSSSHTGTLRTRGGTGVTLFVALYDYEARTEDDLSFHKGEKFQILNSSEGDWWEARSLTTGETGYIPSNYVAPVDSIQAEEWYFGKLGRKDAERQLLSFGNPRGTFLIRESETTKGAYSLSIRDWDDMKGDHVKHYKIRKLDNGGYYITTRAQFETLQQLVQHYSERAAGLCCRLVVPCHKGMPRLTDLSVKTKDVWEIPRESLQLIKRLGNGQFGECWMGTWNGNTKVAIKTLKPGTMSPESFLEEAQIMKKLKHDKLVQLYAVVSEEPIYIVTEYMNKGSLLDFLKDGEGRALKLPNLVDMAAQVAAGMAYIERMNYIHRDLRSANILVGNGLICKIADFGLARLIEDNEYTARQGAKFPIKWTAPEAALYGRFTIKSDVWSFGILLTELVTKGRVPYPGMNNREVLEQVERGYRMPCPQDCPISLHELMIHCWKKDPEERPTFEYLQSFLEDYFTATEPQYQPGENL
Ribosomal protein S6 kinase alpha-1 (Homo sapiens), sequence (Q15418 whole entry): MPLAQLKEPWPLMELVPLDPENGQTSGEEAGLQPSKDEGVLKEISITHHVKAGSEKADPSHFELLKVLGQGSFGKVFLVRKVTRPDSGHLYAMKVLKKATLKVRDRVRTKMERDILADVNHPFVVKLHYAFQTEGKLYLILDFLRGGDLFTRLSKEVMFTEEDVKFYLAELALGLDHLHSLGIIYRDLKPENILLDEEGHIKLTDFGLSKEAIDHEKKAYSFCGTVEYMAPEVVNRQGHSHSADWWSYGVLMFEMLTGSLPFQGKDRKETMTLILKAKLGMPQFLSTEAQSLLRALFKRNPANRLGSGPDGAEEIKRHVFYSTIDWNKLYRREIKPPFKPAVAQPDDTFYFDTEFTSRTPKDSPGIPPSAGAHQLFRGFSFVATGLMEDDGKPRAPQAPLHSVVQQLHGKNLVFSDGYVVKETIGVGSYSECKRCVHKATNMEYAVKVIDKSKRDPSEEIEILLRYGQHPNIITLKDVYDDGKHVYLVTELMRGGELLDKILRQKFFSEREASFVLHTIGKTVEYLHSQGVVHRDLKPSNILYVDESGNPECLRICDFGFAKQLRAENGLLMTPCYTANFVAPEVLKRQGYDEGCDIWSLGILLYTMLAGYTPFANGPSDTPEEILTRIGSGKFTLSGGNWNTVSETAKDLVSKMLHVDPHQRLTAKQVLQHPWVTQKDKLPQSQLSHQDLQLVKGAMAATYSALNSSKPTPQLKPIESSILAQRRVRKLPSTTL
Ribosomal protein S6 kinase alpha-5 (Homo sapiens), O75582 [M498T], sequence (O75582 whole entry M498T): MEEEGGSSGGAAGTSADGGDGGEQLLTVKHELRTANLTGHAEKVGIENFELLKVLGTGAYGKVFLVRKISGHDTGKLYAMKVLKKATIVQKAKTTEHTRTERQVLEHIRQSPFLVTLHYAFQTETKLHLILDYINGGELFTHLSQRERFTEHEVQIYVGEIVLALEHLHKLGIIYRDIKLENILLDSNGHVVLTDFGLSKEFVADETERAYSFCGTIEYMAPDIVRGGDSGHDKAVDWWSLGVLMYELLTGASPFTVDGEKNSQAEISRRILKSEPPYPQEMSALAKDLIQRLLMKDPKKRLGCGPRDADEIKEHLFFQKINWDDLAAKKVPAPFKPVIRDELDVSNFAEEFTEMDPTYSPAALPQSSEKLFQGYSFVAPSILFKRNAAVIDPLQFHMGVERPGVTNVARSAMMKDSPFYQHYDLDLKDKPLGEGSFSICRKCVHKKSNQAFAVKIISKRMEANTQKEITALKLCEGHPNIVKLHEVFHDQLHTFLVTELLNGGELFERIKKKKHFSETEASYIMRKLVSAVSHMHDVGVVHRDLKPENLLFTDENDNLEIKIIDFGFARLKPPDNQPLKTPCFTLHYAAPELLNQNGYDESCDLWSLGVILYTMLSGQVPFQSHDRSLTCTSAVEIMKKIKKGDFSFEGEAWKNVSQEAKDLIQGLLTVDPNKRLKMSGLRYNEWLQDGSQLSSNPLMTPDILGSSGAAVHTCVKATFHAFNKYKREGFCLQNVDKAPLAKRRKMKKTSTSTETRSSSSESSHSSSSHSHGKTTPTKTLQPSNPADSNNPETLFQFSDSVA
Ribosomal protein S6 kinase alpha-3 (Homo sapiens, UniProt P51812, C436V), sequence (P51812 whole entry C436V, the tested form may be a part): as the sequence (P51812 whole entry C436V) above
Ribosomal protein S6 kinase alpha-5 (Homo sapiens), sequence (O75582 whole entry, looked up): as the sequence (O75582 whole entry M498T) above, with T498M counted along it
Ribosomal protein S6 kinase alpha-3 (Homo sapiens), P51812 [T493M], sequence (P51812 whole entry T493M, the tested form may be a part): as the sequence (P51812 whole entry C436V) above, with V436C, T493M counted along it
Ribosomal protein S6 kinase alpha-3 (Homo sapiens, UniProt P51812, T493M), sequence (P51812 whole entry T493M, the tested form may be a part): as the sequence (P51812 whole entry C436V) above, with V436C, T493M counted along it

Consider `Cc1ccc(-c2c(C(=O)CF)n(CCCOC(=O)NCCCCNC(=O)CCCC[C@@H]3SC[C@H]4NC(=O)N[C@@H]34)c3ncnc(N)c23)cc1`, for which the result in [1], in experiment [2], in experiment [4], in [5] and in experiment [7] was Active. Besides, the outcome in experiment [3] and in [6] was inactive.

As for `Cc1ccc(-c2c(C(=O)CCl)n(CCCO)c3ncnc(N)c23)cc1`, the Activity in experiment [8] is 2%; in experiment [9] it was 75%. In addition, half-maximal inhibition in [10] (IC50) was put at 100 nM. Besides, in experiment [11], the outcome was inactive. For the same molecule, the outcome in [12] was Active.

Take `Cc1ccc(-c2c(C(=O)CF)n(CCCO)c3ncnc(N)c23)cc1`: the concentration for a half-maximal effect (EC50) – broadly, the concentration that produces a half-maximal response – in experiment [13] was determined as 200 nM. Also, the outcome in experiment [14], in [15], in experiment [16] and in experiment [18] was inactive. For the same molecule, in experiment [10], the IC50 (in general, the concentration that inhibits the measured activity by half) is 1 nM. Further, in experiment [17], the result was Active.

In the case of `Cc1ccc(-c2cn(CCCO)c3ncnc(N)c23)cc1`, the values for the IC50 in [19], in [20] and in experiment [21] were > 30000 nM, 430 nM and 1200 nM, respectively.
